Source: ChEMBL document CHEMBL1909504, “New series of isoniazid hydrazones linked with electron-withdrawing substituents” (Eur J Med Chem, 2011)
In brackets after ≈: the same amount, converted by molar mass.

Columns and labels:
[1] = test system: Mycobacterium tuberculosis; assay: Antimycobacterial activity against Mycobacterium tuberculosis CNTC My 331/88 ATCC 27294 after 14 days; assay type: functional; conditions: CNTC My 331/88 ATCC 27294, 336 h
Method in brief: (§1)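 Sula semi-synthetic medium at 37 °C. Compounds were dissolved in DMSO (max. 5% DMSO in water) and added to the medium at 1000, 500, 250, 125, 62, 31, 16, 8, 4, 2 and 1 μmol L⁻¹. MIC was read after 7, 14 and 21 days of incubation at 37 °C. Strains came from the Czech National Collection of Type Cultures.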

[2] = test system: Mycobacterium tuberculosis; assay: Antimycobacterial activity against Mycobacterium tuberculosis CNTC My 331/88 ATCC 27294 after 21 days; assay type: functional; conditions: CNTC My 331/88 ATCC 27294, 504 h; method in brief: as §1
Mycobacterium avium [3] = assay: Antimycobacterial activity against Mycobacterium avium CNTC My 330/88 after 14 days; assay type: functional; conditions: CNTC My 330/88, 336 h; method in brief: as §1
Mycobacterium avium [4] = assay: Antimycobacterial activity against Mycobacterium avium CNTC My 330/88 after 21 days; assay type: functional; conditions: CNTC My 330/88, 504 h; method in brief: as §1
Mycobacterium kansasii [5] = assay: Antimycobacterial activity against Mycobacterium kansasii CNTC My 335/80 after 7 days; assay type: functional; conditions: 168 h
Method in brief: (§2)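 MIC in Sula semi-synthetic medium at 37 °C. M. kansasii 6509/96 is a clinical isolate; M. kansasii CNTC My 235/80 comes from the Czech national collection. Compounds were dissolved in DMSO (max. 5% DMSO in water) and tested at 1000, 500, 250, 125, 62, 31, 16, 8, 4, 2 and 1 μmol L⁻¹. MIC was read after 7, 14 and 21 days.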

Mycobacterium kansasii [6] = assay: Antimycobacterial activity against Mycobacterium kansasii CNTC My 335/80 after 14 days; assay type: functional; conditions: 336 h; method in brief: as §2
Mycobacterium kansasii [7] = assay: Antimycobacterial activity against Mycobacterium kansasii CNTC My 335/80 after 21 days; assay type: functional; conditions: 504 h; method in brief: as §2
Mycobacterium kansasii [8] = assay: Antimycobacterial activity against Mycobacterium kansasii 6509/96 isolate after 7 days; assay type: functional; conditions: 6509/96, 168 h; method in brief: as §2
Mycobacterium kansasii [9] = assay: Antimycobacterial activity against Mycobacterium kansasii 6509/96 isolate after 14 days; assay type: functional; conditions: 6509/96, 336 h; method in brief: as §2
Mycobacterium kansasii [10] = assay: Antimycobacterial activity against Mycobacterium kansasii 6509/96 isolate after 21 days; assay type: functional; conditions: 6509/96, 504 h; method in brief: as §2
HepG2 = assay: Cytotoxicity against human HepG2 cells by MTT assay; assay type: cell-based
Method in brief: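 MTT viability assay in RPMI-1640 without phenol red with 10% FCS and 2 mM L-glutamine, at 37 °C and 5% CO₂. HepG2 seeded at 5×10³ cells/well; fresh human PBMC at 2.0×10⁵ cells/well. After 24 h, cells were exposed overnight in serum-free medium, then given MTT (2 mg mL⁻¹) for 4 h. Formazan dissolved in DMSO, OD540 minus OD620, compared with untreated controls. IC50 taken from dose-response curves; two independent experiments, 4–8 parallels.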

| Compound | MIC [1] [µM] | MIC [2] [µM] | MIC (Mycobacterium avium [3]) [µM] | MIC (Mycobacterium avium [4]) [µM] | MIC (Mycobacterium kansasii [5]) [µM] | MIC (Mycobacterium kansasii [6]) [µM] | MIC (Mycobacterium kansasii [7]) [µM] | MIC (Mycobacterium kansasii [8]) [µM] | MIC (Mycobacterium kansasii [9]) [µM] | MIC (Mycobacterium kansasii [10]) [µM] | IC50 (HepG2) [µM] |
| --- | --- | --- | --- | --- | --- | --- | --- | --- | --- | --- | --- |
| O=C(N/N=C/Nc1cccc(Br)c1)c1ccncc1 | 1 (≈ 0.319 µg/mL) | 1 (≈ 0.319 µg/mL) | 250 (≈ 79.8 µg/mL) | 500 (≈ 160 µg/mL) | 250 (≈ 79.8 µg/mL) | 1000 (≈ 319 µg/mL) | 1000 (≈ 319 µg/mL) | 8 (≈ 2.55 µg/mL) | 8 (≈ 2.55 µg/mL) | 16 (≈ 5.11 µg/mL) | – |
| O=C(N/N=C/Nc1ccc(F)cc1)c1ccncc1 | 1 (≈ 0.258 µg/mL) | 2 (≈ 0.517 µg/mL) | 250 (≈ 64.6 µg/mL) | 500 (≈ 129 µg/mL) | 250 (≈ 64.6 µg/mL) | 1000 (≈ 258 µg/mL) | > 1000 | 8 (≈ 2.07 µg/mL) | 8 (≈ 2.07 µg/mL) | 8 (≈ 2.07 µg/mL) | – |
| O=C(N/N=C/Nc1ccc(Br)cc1)c1ccncc1 | 2 (≈ 0.638 µg/mL) | 4 (≈ 1.28 µg/mL) | 500 (≈ 160 µg/mL) | 500 (≈ 160 µg/mL) | 125 (≈ 39.9 µg/mL) | 250 (≈ 79.8 µg/mL) | 500 (≈ 160 µg/mL) | 32 (≈ 10.2 µg/mL) | 32 (≈ 10.2 µg/mL) | 32 (≈ 10.2 µg/mL) | – |
| NNC(=O)c1ccncc1 [ISONIAZID] | 1 (≈ 0.137 µg/mL) | 1 (≈ 0.137 µg/mL) | > 250 | > 250 | > 250 | > 250 | > 250 | 2 (≈ 0.274 µg/mL) | 4 (≈ 0.549 µg/mL) | 4 (≈ 0.549 µg/mL) | > 1000 |
| O=C(N/N=C/Nc1cccc(O)c1)c1ccncc1 | 2 (≈ 0.513 µg/mL) | 2 (≈ 0.513 µg/mL) | 500 (≈ 128 µg/mL) | 500 (≈ 128 µg/mL) | 250 (≈ 64.1 µg/mL) | 1000 (≈ 256 µg/mL) | 1000 (≈ 256 µg/mL) | 16 (≈ 4.1 µg/mL) | 32 (≈ 8.2 µg/mL) | 32 (≈ 8.2 µg/mL) | – |
| O=C(N/N=C/Nc1ccc(O)cc1)c1ccncc1 | 4 (≈ 1.03 µg/mL) | 8 (≈ 2.05 µg/mL) | 500 (≈ 128 µg/mL) | 500 (≈ 128 µg/mL) | 250 (≈ 64.1 µg/mL) | 500 (≈ 128 µg/mL) | 500 (≈ 128 µg/mL) | 32 (≈ 8.2 µg/mL) | 62.5 (≈ 16 µg/mL) | 62.5 (≈ 16 µg/mL) | – |
| O=C(N/N=C/Nc1cccc(C(F)(F)F)c1)c1ccncc1 | 1 (≈ 0.308 µg/mL) | 1 (≈ 0.308 µg/mL) | 500 (≈ 154 µg/mL) | 1000 (≈ 308 µg/mL) | 125 (≈ 38.5 µg/mL) | 250 (≈ 77.1 µg/mL) | 1000 (≈ 308 µg/mL) | 16 (≈ 4.93 µg/mL) | 16 (≈ 4.93 µg/mL) | 32 (≈ 9.86 µg/mL) | – |
| O=C(N/N=C/Nc1cccc(F)c1)c1ccncc1 | 1 (≈ 0.258 µg/mL) | 1 (≈ 0.258 µg/mL) | 500 (≈ 129 µg/mL) | 1000 (≈ 258 µg/mL) | 125 (≈ 32.3 µg/mL) | 1000 (≈ 258 µg/mL) | > 1000 | 16 (≈ 4.13 µg/mL) | 16 (≈ 4.13 µg/mL) | 16 (≈ 4.13 µg/mL) | – |
| O=C(N/N=C/Nc1ccc(Cl)cc1O)c1ccncc1 | 2 (≈ 0.581 µg/mL) | 4 (≈ 1.16 µg/mL) | 250 (≈ 72.7 µg/mL) | 500 (≈ 145 µg/mL) | 250 (≈ 72.7 µg/mL) | 500 (≈ 145 µg/mL) | 500 (≈ 145 µg/mL) | 16 (≈ 4.65 µg/mL) | 16 (≈ 4.65 µg/mL) | 32 (≈ 9.3 µg/mL) | – |
| COc1cccc(N/C=N/NC(=O)c2ccncc2)c1 | 2 (≈ 0.541 µg/mL) | 2 (≈ 0.541 µg/mL) | 500 (≈ 135 µg/mL) | 500 (≈ 135 µg/mL) | 250 (≈ 67.6 µg/mL) | 500 (≈ 135 µg/mL) | 1000 (≈ 270 µg/mL) | 16 (≈ 4.32 µg/mL) | 16 (≈ 4.32 µg/mL) | 16 (≈ 4.32 µg/mL) | – |
